{"source": "ChEMBL document CHEMBL4330068", "about": "“Design, synthesis and evaluation of pentacycloundecane and hexacycloundecane propargylamine derivatives as multifunctional neuroprotective agents” (Eur J Med Chem, 2019)", "key": {"[1]": {"system": "SH-SY5Y", "experiment": "Neuroprotective activity in human SH-SY5Y cells assessed as reduction in MPP+ induced cytotoxicity at 5 to 10 uM preincubated for 2 hrs followed by MPP+ addition measured after 48 hrs by MTT assay", "format": "functional, cell-based"}, "[2]": {"target": "Glutamate [NMDA] receptor (Homo sapiens) (UniProt Q05586+Q12879+Q13224+O15399+O60391+Q14957+Q8TCU5)", "experiment": "Antagonist activity at NMDA receptor in human SH-SY5Y cells assessed as reduction in NMDA/glycine-stimulated calcium influx at 10 uM preincubated for 30 mins in presence of Mag-Fura-2/AM dye followed by NMDA/glycine stimulation and measured over 35 secs by fluorescence assay (reference value: 100%)", "format": "cell-based", "outline": "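SH-SY5Y cells loaded with ratiometric Ca indicator Mag-Fura-2/AM, incubated with compound at 10 µM for 30 min at 37 °C, then stimulated with concentrated NMDA/glycine solution; fluorescence change from cytosolic Ca rise read on plate reader. % NMDAr inhibition calculated relative to MK-801 (10 µM); DMSO vehicle. Mean of at least 9 independent experiments.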"}, "[3]": {"target": "T1, Amine oxidase [flavin-containing] B (Homo sapiens, UniProt P27338)", "T1 sequence (P27338 whole entry)": "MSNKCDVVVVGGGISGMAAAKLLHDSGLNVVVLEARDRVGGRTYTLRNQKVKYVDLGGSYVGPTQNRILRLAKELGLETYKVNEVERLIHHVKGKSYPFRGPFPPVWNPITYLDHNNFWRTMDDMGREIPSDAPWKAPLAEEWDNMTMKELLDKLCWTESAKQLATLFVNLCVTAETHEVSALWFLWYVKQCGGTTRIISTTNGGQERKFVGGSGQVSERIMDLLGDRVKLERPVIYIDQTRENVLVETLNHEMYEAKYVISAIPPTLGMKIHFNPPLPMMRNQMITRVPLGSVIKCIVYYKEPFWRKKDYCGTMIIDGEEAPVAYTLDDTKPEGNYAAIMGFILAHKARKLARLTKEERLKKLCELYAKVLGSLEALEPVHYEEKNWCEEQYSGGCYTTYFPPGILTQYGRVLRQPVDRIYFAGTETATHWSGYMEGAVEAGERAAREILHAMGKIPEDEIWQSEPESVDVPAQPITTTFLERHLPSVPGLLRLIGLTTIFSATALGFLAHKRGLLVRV", "experiment": "Inhibition of recombinant human MAO-B using kynuramine as substrate after 20 mins by fluorescence assay"}, "[4]": {"experiment": "Cytotoxicity against human SH-SY5Y cells assessed as cell viability at 10 uM after 48 hrs by MTT assay (reference value: 100%)", "format": "cell-based", "conditions": "read-out: Activity", "outline": "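SH-SY5Y cells exposed to compound at 10, 50 or 100 µM for 48 h; viability by MTT, read spectrophotometrically. DMSO vehicle-treated cells set as 100% viability. Mean ± SEM, n = 3 with four fields per repeat; ANOVA.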"}, "[5]": {"system": "SH-SY5Y", "experiment": "Neuroprotective activity in human SH-SY5Y cells assessed as reduction in MPP+ induced cytotoxicity by measuring cell viability at 1 uM preincubated for 2 hrs followed by MPP+ addition and measured after 48 hrs by MTT assay (reference value: 45%)", "format": "functional"}, "[6]": {"target": "T2, Amine oxidase [flavin-containing] A (Homo sapiens, UniProt P21397)", "T2 sequence (P21397 whole entry)": "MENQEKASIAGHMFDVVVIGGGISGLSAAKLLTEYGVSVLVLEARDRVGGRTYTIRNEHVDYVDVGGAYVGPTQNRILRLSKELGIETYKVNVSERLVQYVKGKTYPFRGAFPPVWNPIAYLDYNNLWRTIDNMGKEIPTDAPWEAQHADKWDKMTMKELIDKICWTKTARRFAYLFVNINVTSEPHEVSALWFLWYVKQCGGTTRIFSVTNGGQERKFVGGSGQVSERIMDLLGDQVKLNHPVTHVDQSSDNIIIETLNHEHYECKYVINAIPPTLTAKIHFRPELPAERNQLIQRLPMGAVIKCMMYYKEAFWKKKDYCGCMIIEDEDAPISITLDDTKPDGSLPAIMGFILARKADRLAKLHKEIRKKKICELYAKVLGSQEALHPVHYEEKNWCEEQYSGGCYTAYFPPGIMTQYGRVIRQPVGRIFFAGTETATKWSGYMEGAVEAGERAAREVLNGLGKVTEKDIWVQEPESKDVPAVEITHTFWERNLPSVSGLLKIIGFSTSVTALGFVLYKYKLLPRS", "experiment": "Irreversible inhibition of recombinant human MAO-A at 2 times IC50 preincubated up to 60 mins followed by kynuramine substrate addition and measured after 20 mins by fluorescence assay", "outline": "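Recombinant human MAO-A is preincubated with inhibitor for 0, 15, 30 or 60 min, then the kynuramine reaction is started. Residual oxidation rate is read as 4-hydroxyquinoline fluorescence (RFU). Results are the mean of three independent experiments.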"}, "[7]": {"target": "T2, Amine oxidase [flavin-containing] A", "experiment": "Inhibition of recombinant human MAO-A using kynuramine as substrate after 20 mins by fluorescence assay"}, "[8]": {"target": "T1, Amine oxidase [flavin-containing] B", "experiment": "Reversible inhibition of recombinant human MAO-B at 2 times IC50 preincubated up to 60 mins followed by kynuramine substrate addition and measured after 20 mins by fluorescence assay"}, "[9]": {"target": "T1, Amine oxidase [flavin-containing] B", "experiment": "Inhibition of recombinant human MAO-B using kynuramine as substrate after 20 mins by fluorescence assay relative to control", "outline": "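Recombinant human MAO-B oxidises kynuramine. The product, 4-hydroxyquinoline, is read by fluorescence in the supernatant (excitation 310 nm, emission 400 nm).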"}, "[10]": {"target": "Voltage-gated L-type calcium channel (Homo sapiens, UniProt Q13936+Q13698+Q01668+O60840)", "experiment": "Inhibition of voltage-dependent L-type calcium channel in human SH-SY5Y cells assessed as reduction in KCl-stimulated calcium influx at 100 uM preincubated for 30 mins in presence of Mag-Fura-2/AM dye followed by KCl stimulation and measured over 35 secs by fluorescence assay", "format": "cell-based", "conditions": "35 s"}}, "note": "Calls of active or inactive are those of the source. The rule behind the calls is not given here.", "data": [{"smiles": "C#CCNCc1ccc(CN2C3C4C5CC6C7C5C3C7C2(O)C64)cc1", "note": "(stereo unspecified)", "values": [{"measurement": "Activity", "setting": "[1]", "value": "Active"}, {"measurement": "inhibition", "setting": "[2]", "value": 0.6, "unit": "%"}, {"measurement": "IC50", "setting": "[3]", "value": 3.8, "unit": "µM"}, {"measurement": "viability at 48 h, 10 µM", "setting": "[4]", "value": 98, "unit": "%"}, {"measurement": "Activity", "setting": "[5]", "value": 43, "unit": "%"}, {"measurement": "inhibition (INH)", "setting": "[6]", "value": "Active"}, {"measurement": "IC50", "setting": "[7]", "value": 56.2, "unit": "µM"}, {"measurement": "inhibition (INH)", "setting": "[8]", "value": "Active"}]}, {"smiles": "C#CCN1C2C3C4CC5C6C4C2C6C1(O)C53", "note": "(stereo unspecified)", "values": [{"measurement": "inhibition", "setting": "[2]", "value": 4, "unit": "%"}, {"measurement": "inhibition (INH)", "setting": "[9]", "value": 6, "unit": "%"}, {"measurement": "inhibition (INH)", "setting": "[10]", "value": "Not Active"}]}, {"smiles": "C#CCNCc1ccc(CNC23OC4C5C6CC(C7C6C4C72)C53)cc1", "note": "(stereo unspecified)", "values": [{"measurement": "inhibition", "setting": "[2]", "value": 31.4, "unit": "%"}]}, {"smiles": "C#CCNCc1ccc(C/N=C2/C3C4CC5C6C4C2C6C2(OCCO2)C53)cc1", "note": "(stereo unspecified)", "values": [{"measurement": "inhibition", "setting": "[2]", "value": 88.3, "unit": "%"}]}, {"smiles": "NCc1ccc(CN2C3C4C5CC6C7C5C3C7C2(O)C64)cc1", "note": "(stereo unspecified)", "values": [{"measurement": "Activity", "setting": "[1]", "value": "Active"}, {"measurement": "inhibition", "setting": "[2]", "value": 59, "unit": "%"}, {"measurement": "IC50", "setting": "[3]", "value": "> 100", "unit": "µM"}, {"measurement": "viability at 48 h, 10 µM", "setting": "[4]", "value": 107, "unit": "%"}, {"measurement": "Activity", "setting": "[5]", "value": 46, "unit": "%"}, {"measurement": "IC50", "setting": "[7]", "value": "> 100", "unit": "µM"}]}, {"smiles": "Nc1ccc(C/N=C2/C3C4CC5C6C4C2C6C2(OCCO2)C53)cc1", "note": "(stereo unspecified)", "values": [{"measurement": "inhibition", "setting": "[2]", "value": 63.1, "unit": "%"}]}, {"smiles": "Nc1ccc(CN2C3C4C5CC6C7C5C3C7C2(O)C64)cc1", "note": "(stereo unspecified)", "values": [{"measurement": "Activity", "setting": "[1]", "value": "Active"}, {"measurement": "inhibition", "setting": "[2]", "value": 11.9, "unit": "%"}, {"measurement": "IC50", "setting": "[3]", "value": "> 100", "unit": "µM"}, {"measurement": "viability at 48 h, 10 µM", "setting": "[4]", "value": 101, "unit": "%"}, {"measurement": "Activity", "setting": "[5]", "value": 31, "unit": "%"}, {"measurement": "IC50", "setting": "[7]", "value": "> 100", "unit": "µM"}]}, {"smiles": "Nc1ccc(CNC23OC4C5C6CC(C7C6C4C72)C53)cc1", "note": "(stereo unspecified)", "values": [{"measurement": "inhibition", "setting": "[2]", "value": "inactive"}]}, {"smiles": "c1ccc(CNC23OC4C5C6CC(C7C6C4C72)C53)cc1", "note": "(stereo unspecified)", "values": [{"measurement": "Activity", "setting": "[1]", "value": "Active"}, {"measurement": "inhibition", "setting": "[2]", "value": 32.5, "unit": "%"}, {"measurement": "IC50", "setting": "[3]", "value": "> 100", "unit": "µM"}, {"measurement": "viability at 48 h, 10 µM", "setting": "[4]", "value": 86, "unit": "%"}, {"measurement": "Activity", "setting": "[5]", "value": 66, "unit": "%"}, {"measurement": "IC50", "setting": "[7]", "value": "> 100", "unit": "µM"}]}, {"smiles": "c1cc(C/N=C2\\C3C4CC5C6C4C2C6C2(OCCO2)C53)ccc1C/N=C1/C2C3CC4C5C3C1C5C1(OCCO1)C42", "note": "(stereo unspecified)", "values": [{"measurement": "inhibition", "setting": "[2]", "value": 70.5, "unit": "%"}]}, {"smiles": "NCc1ccc(C/N=C2/C3C4CC5C6C4C2C6C2(OCCO2)C53)cc1", "note": "(stereo unspecified)", "values": [{"measurement": "inhibition", "setting": "[2]", "value": 49.5, "unit": "%"}]}, {"smiles": "NCc1ccc(CNC2C3C4CC5C6C4C2C6C2(OCCO2)C53)cc1", "note": "(stereo unspecified)", "values": [{"measurement": "inhibition", "setting": "[2]", "value": "inactive"}]}, {"smiles": "COCCOC(=O)C1=C(C)NC(C)=C(C(=O)OC(C)C)C1c1cccc([N+](=O)[O-])c1", "note": "(stereo unspecified)", "values": [{"measurement": "inhibition", "setting": "[2]", "value": "inactive"}]}, {"smiles": "C#CCNC12OC3C4C5CC(C6C5C3C61)C42", "note": "(stereo unspecified)", "values": [{"measurement": "inhibition", "setting": "[2]", "value": "inactive"}, {"measurement": "inhibition (INH)", "setting": "[10]", "value": "Not Active"}]}, {"smiles": "ClCc1ccc(CNC23OC4C5C6CC(C7C6C4C72)C53)cc1", "note": "(stereo unspecified)", "values": [{"measurement": "inhibition", "setting": "[2]", "value": 26.1, "unit": "%"}]}, {"smiles": "C#CCNCc1ccc(CNC2C3C4CC5C6C4C2C6C2(OCCO2)C53)cc1", "note": "(stereo unspecified)", "values": [{"measurement": "inhibition", "setting": "[2]", "value": 63.9, "unit": "%"}]}]}
